Data published in ChEMBL document CHEMBL3421595, “Design and Synthesis of New α-Naphthoflavones as Cytochrome P450 (CYP) 1B1 Inhibitors To Overcome Docetaxel-Resistance Associated with CYP1B1 Overexpression” (J Med Chem, 2015).

Assays:
Cytochrome P450 1B1 [1] = biological target: T1, Cytochrome P450 1B1 (Homo sapiens, UniProt Q16678); test: Inhibition of human CYP1B1 assessed as reduction in 7-ethoxyresorufin O-deethylation activity by fluorescence based EROD assay
T1 sequence (Q16678 whole entry): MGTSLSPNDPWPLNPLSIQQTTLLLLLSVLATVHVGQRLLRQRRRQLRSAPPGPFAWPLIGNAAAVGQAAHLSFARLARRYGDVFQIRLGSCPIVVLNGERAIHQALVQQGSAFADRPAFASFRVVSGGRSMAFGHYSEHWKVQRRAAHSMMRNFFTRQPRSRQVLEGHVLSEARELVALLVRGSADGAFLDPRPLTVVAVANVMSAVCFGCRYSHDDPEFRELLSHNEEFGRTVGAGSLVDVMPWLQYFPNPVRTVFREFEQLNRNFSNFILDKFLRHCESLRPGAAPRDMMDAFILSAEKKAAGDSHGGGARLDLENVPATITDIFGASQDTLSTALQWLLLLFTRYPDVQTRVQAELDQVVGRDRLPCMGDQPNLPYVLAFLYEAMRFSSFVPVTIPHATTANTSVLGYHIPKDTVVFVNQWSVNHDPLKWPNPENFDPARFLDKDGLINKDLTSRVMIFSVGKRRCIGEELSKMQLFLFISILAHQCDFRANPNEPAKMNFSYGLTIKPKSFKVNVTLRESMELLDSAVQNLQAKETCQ
In short: (§1)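 Recombinant human CYP1B1, 1A1 and 1A2 in a standard EROD assay. NADPH regeneration system: 1.3 mM NADP+, 3.3 mM G-6-P, 0.5 U/mL G6-PD. Incubation time 35 min for CYP1B1, 15 min for 1A1 and 50 min for 1A2. IC50 by Probit analysis; selectivity taken as the ratio of IC50 values.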

Cytochrome P450 1A1 = biological target: T2, Cytochrome P450 1A1 (Homo sapiens, UniProt P04798); test: Inhibition of human CYP1A1 assessed as reduction in 7-ethoxyresorufin O-deethylation activity by fluorescence based EROD assay; format: ADME
T2 sequence (P04798 whole entry): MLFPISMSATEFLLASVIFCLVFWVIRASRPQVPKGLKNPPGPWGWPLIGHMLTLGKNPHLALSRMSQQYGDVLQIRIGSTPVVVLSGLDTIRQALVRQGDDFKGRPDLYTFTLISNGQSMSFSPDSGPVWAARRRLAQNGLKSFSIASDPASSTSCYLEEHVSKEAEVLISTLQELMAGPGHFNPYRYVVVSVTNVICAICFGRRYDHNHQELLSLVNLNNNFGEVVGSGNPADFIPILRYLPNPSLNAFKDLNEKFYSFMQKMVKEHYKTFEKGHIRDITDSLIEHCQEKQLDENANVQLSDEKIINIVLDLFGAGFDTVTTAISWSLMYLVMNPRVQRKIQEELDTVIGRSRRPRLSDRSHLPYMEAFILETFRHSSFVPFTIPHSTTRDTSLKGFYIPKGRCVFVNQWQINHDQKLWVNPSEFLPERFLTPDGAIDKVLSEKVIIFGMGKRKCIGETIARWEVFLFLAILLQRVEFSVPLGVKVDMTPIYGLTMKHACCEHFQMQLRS
In short: as §1, with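 “assay. 7-Ethoxyresorufin fixed at 150 nM.” for “assay.”, “1A2. Resorufin fluorescence read at ex 545 / em 590 nm.” for “1A2.”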

Cytochrome P450 1A2 = biological target: T3, Cytochrome P450 1A2 (Homo sapiens, UniProt P05177); test: Inhibition of human CYP1A2 assessed as reduction in 7-ethoxyresorufin O-deethylation activity by fluorescence based EROD assay; format: ADME; in short: as §1
T3 sequence (P05177 whole entry): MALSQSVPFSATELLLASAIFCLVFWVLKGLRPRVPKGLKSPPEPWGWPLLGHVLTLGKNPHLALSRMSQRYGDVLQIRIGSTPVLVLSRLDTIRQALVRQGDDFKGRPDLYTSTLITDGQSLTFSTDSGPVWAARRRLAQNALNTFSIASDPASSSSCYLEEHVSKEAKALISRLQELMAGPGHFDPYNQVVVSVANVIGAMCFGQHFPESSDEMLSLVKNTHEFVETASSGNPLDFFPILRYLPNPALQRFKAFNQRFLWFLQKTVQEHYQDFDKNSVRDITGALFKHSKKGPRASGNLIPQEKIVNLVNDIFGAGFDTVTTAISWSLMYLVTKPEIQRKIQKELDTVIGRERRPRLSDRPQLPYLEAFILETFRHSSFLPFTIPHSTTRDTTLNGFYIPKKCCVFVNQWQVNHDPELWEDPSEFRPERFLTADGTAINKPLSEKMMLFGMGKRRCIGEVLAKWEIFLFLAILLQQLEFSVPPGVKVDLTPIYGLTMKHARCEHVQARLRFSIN

Homo sapiens [2] = organism: Homo sapiens; test: Selectivity index, ratio of IC50 for human CYP1A1 to IC50 for human CYP1B1
In short: as §1, with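 “assay. 7-Ethoxyresorufin fixed at 150 nM.” for “assay.”, “1A2. Resorufin fluorescence read at ex 545 / em 590 nm.” for “1A2.”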

Homo sapiens [3] = organism: Homo sapiens; test: Selectivity index, ratio of IC50 for human CYP1A2 to IC50 for human CYP1B1
In short: as §1, with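 “assay. 7-Ethoxyresorufin fixed at 150 nM.” for “assay.”, “1A2. Resorufin fluorescence read at ex 545 / em 590 nm.” for “1A2.”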

Cytochrome P450 1B1 [4] = biological target: T1, Cytochrome P450 1B1; test: Potency index, ratio of IC50 for ANF to IC50 for compound against human CYP1B1 assessed as reduction in 7-ethoxyresorufin O-deethylation activity by fluorescence based EROD assay; conditions: read-out: Ratio IC50
In short: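 Recombinant human CYP1B1 EROD assay with 150 nM 7-ethoxyresorufin. NADPH regeneration system (1.3 mM NADP+, 3.3 mM G-6-P, 0.5 U/mL G6-PD) replaced NADPH. Incubated 35 min; resorufin fluorescence read at ex 545/em 590 nm. IC50 by Probit analysis. ANF was the positive control in the same assay, and the index divides its IC50 by the compound's IC50.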

Compound	IC50 (Cytochrome P450 1B1 [1]) [nM]	IC50 (Cytochrome P450 1A1) [nM]	IC50 (Cytochrome P450 1A2) [nM]	Ratio IC50 (Homo sapiens [2])	Ratio IC50 (Homo sapiens [3])	selectivity ratio (Cytochrome P450 1B1 [4])
COc1ccc(OC)c2c1c(OC)cc1c(=O)cc(-c3ccc(O)cc3)oc12	643	114	58.4	0.18	0.09	–
COc1ccc(OC)c2c1c(OC)cc1c(=O)cc(-c3ccc(OCc4ccccc4)cc3)oc12	771	67.8	43	0.09	0.06	–
COc1ccc(OC)c2c1c(OC)cc1c(=O)c(OCCCCOC(=O)CN)c(-c3cccc(F)c3)oc12	37	70.2	122	1.9	3.3	–
COc1ccc(OC)c2c1c(OC)cc1c(=O)cc(-c3cccc(Cl)c3)oc12	0.3	6.4	61.1	21	204	–
COc1cc(-c2cc(=O)c3cc(OC)c4c(OC)ccc(OC)c4c3o2)cc(OC)c1OC	9.8	22.5	23.5	2.3	2.4	–
COc1ccc(-c2cc(=O)c3cc(OC)c4c(OC)ccc(OC)c4c3o2)cc1	1.1	12.9	16.4	12	15	–
COc1ccc(OC)c2c1c(OC)cc1c(=O)cc(-c3ccc(F)cc3)oc12	0.3	9.8	15.4	33	51	–
COc1ccc(OC)c2c1c(OC)cc1c(=O)cc(-c3cccc(F)c3)oc12	–	11.5	36.7	267	853	–
COc1ccc(OC)c2c1c(OC)cc1c(=O)cc(-c3ccccc3)oc12	0.2	4.8	16.1	24	81	6
COc1ccc(OC)c2c1c(OC)cc1c(=O)c(O)c(-c3ccccc3F)oc12	1.2	27.5	29.4	23	25	–
COc1ccc(OC)c2c1c(OC)cc1c(=O)c(O)c(-c3ccccc3)oc12	2.3	31.6	34.4	14	15	–
COc1ccc(OC)c2c1c(OC)cc1c(=O)c(O)c(-c3cccc(Cl)c3)oc12	3.5	46	42.5	13	12	–
COc1ccc(-c2cc(=O)c3cc(OC)c4c(OC)ccc(OC)c4c3o2)cc1OC	2.5	11.5	19.3	4.6	7.7	–
COc1ccc(OC)c2c1c(OC)cc1c(=O)c(O)c(-c3ccccc3Cl)oc12	1.6	32.9	49.6	21	31	–

Now from value to molecule, other results behind:

IC50 (Cytochrome P450 1B1 [1]) [nM]	IC50 (Cytochrome P450 1A1) [nM]	IC50 (Cytochrome P450 1A2) [nM]	Compound	Ratio IC50 (Homo sapiens [2])	Ratio IC50 (Homo sapiens [3])	selectivity ratio (Cytochrome P450 1B1 [4])
98.4	39.4	85.9	COc1ccc(OC)c2c1c(OC)cc1c(=O)c(OCCOC(=O)[C@H](C)N)c(-c3cccc(F)c3)oc12	0.4	0.87	–
62.9	12.1	50.6	COc1ccc(OC)c2c1c(OC)cc1c(=O)cc(-c3ccccc3O)oc12	0.19	0.8	–
> 100000	535	96.9	COc1ccc(OC)c2c1c(OC)cc1c(=O)cc(-c3ccc(OCc4ccccc4)c(OCc4ccccc4)c3)oc12	–	–	–
9	18.8	13.5	COc1ccccc1-c1cc(=O)c2cc(OC)c3c(OC)ccc(OC)c3c2o1	2.1	1.5	–
114	192	68.3	COc1ccc(OC)c2c1c(OC)cc1c(=O)c(OCCOC(=O)[C@@H](N)C(C)C)c(-c3cccc(F)c3)oc12	1.7	0.6	–
5	26.9	83.3	COc1ccc(OC)c2c1c(OC)cc1c(=O)c(O)c(-c3ccc(Cl)cc3)oc12	5.4	17	–
12.3	20.2	129	COc1ccc(OC)c2c1c(OC)cc1c(=O)c(OCCCCCCCCOC(=O)CN)c(-c3cccc(F)c3)oc12	1.6	10	–
1.1	19.2	58	COc1ccc(OC)c2c1c(OC)cc1c(=O)cc(-c3ccccc3Cl)oc12	17.5	53	–
68.8	36.2	120	COc1ccc(OC)c2c1c(OC)cc1c(=O)c(OCCCCCCOC(=O)CN)c(-c3cccc(F)c3)oc12	0.53	1.7	–
0.2	1.8	27.7	COc1ccc(OC)c2c1c(OC)cc1c(=O)cc(-c3ccc(Cl)cc3)oc12	9	139	–
19.6	13.6	56.2	COc1ccc(OC)c2c1c(OC)cc1c(=O)c(OCCOC(=O)CN)c(-c3cccc(F)c3)oc12	0.69	2.9	–
0.8	11.8	57.6	COc1ccc(OC)c2c1c(OC)cc1c(=O)c(O)c(-c3ccc(F)cc3)oc12	15	72	–
0.3	66.9	26.5	COc1ccc(OC)c2c1c(OC)cc1c(=O)c(O)c(-c3cccc(F)c3)oc12	223	88	–
0.2	5.9	22.1	COc1ccc(OC)c2c1c(OC)cc1c(=O)cc(-c3ccccc3F)oc12	29.5	111	–
